In ChEMBL document CHEMBL4043093, “2-Oxo-3, 4-dihydropyrimido[4, 5-d]pyrimidinyl derivatives as new irreversible pan fibroblast growth factor receptor (FGFR) inhibitors” (Eur J Med Chem, 2017):

Columns and labels:
[1] = test system: Tyrosine-protein kinase ABL1 (Homo sapiens), P00519 [T315I]; assay: Inhibition of human phosphorylated ABL1 T315I mutant (S229 to K512 residues) expressed in HEK293 cells assessed as residual activity at 1000 nM after 30 mins by Kinomescan method relative to control; type: cell-based
Outline: (§1)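 Single-point screen at a fixed 1 µM, run within a 456-kinase DiscoveRx KINOMEscan panel. Each kinase's read-out is Percent Control, i.e. signal relative to a control without compound. Hits were scored by a Percent Control < 35 cut-off, and an S(35) selectivity score was calculated across the non-mutant kinases.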

[2] = molecular target: RAC-beta serine/threonine-protein kinase (Homo sapiens) (UniProt P31751); assay: Inhibition of wild-type human partial length AKT2 expressed in Escherichia coli BL21 assessed as residual activity at 1000 nM after 30 mins by Kinomescan method relative to control
Chain of RAC-beta serine/threonine-protein kinase (Homo sapiens) (P31751 whole entry, the tested form may be a part): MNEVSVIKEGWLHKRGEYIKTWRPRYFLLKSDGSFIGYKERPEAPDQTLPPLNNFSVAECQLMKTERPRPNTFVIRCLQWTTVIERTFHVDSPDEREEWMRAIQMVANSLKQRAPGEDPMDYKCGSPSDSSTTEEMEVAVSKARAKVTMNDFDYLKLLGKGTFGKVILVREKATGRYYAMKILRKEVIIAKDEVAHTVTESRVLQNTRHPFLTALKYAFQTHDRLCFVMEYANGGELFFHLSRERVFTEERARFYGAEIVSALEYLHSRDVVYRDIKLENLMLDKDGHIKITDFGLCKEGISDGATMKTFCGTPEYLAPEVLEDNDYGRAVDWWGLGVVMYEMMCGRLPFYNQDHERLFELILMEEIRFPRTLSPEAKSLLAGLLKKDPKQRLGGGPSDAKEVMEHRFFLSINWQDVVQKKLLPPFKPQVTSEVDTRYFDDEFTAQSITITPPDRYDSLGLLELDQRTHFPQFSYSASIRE

[3] = molecular target: Dual specificity protein kinase CLK2 (Homo sapiens) (UniProt P49760); assay: Inhibition of wild-type human partial length CLK2 (D144 to R498 residues) expressed in Escherichia coli BL21 assessed as residual activity at 1000 nM after 30 mins by Kinomescan method relative to control
Chain of Dual specificity protein kinase CLK2 (Homo sapiens) (P49760 whole entry, looked up, the tested form may be a part): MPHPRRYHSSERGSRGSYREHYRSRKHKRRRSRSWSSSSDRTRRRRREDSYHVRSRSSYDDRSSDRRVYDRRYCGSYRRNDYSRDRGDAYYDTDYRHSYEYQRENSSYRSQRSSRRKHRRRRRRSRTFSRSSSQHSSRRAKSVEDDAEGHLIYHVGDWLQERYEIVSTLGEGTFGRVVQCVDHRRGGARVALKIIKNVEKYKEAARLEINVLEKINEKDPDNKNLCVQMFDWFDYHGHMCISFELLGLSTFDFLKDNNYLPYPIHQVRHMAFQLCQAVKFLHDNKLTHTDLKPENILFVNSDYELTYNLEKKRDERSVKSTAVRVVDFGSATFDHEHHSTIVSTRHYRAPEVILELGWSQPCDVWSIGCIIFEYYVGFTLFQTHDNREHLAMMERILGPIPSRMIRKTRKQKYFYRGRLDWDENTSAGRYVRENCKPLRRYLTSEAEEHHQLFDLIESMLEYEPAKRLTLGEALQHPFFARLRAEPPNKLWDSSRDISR

[4] = molecular target: Dual specificity protein kinase CLK3 (Homo sapiens) (UniProt P49761); assay: Inhibition of wild-type human full length CLK3 (M1 to R490 residues) expressed in Escherichia coli BL21 assessed as residual activity at 1000 nM after 30 mins by Kinomescan method relative to control; outline: as §1
Chain of Dual specificity protein kinase CLK3 (Homo sapiens) (P49761 whole entry, looked up, the tested form may be a part): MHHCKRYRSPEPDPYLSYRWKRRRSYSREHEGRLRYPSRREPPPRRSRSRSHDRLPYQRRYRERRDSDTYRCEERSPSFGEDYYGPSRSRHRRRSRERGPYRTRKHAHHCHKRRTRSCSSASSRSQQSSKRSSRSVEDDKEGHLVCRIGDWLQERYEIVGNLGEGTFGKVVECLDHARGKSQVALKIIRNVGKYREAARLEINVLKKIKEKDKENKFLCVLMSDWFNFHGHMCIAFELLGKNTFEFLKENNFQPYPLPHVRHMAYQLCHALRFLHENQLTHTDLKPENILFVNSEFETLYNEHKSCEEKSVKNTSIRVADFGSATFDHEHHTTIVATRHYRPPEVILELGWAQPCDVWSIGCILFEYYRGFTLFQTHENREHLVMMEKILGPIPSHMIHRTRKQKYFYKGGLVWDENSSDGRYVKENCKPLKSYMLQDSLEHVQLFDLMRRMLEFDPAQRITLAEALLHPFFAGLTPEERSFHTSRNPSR

[5] = molecular target: Serine/threonine-protein kinase MRCK gamma (Homo sapiens) (UniProt Q6DT37); assay: Inhibition of wild-type human partial length DMPK2 (S46 to S408 residues) expressed in Escherichia coli BL21 assessed as residual activity at 1000 nM after 30 mins by Kinomescan method relative to control
[6] = molecular target: Receptor tyrosine-protein kinase erbB-3 (Homo sapiens) (UniProt P21860); assay: Inhibition of wild-type human partial length ERBB3 (G684 to A987 residues) expressed in HEK293 cells assessed as residual activity at 1000 nM after 30 mins by Kinomescan method relative to control; type: cell-based
Chain of Receptor tyrosine-protein kinase erbB-3 (Homo sapiens) (P21860 whole entry, the tested form may be a part): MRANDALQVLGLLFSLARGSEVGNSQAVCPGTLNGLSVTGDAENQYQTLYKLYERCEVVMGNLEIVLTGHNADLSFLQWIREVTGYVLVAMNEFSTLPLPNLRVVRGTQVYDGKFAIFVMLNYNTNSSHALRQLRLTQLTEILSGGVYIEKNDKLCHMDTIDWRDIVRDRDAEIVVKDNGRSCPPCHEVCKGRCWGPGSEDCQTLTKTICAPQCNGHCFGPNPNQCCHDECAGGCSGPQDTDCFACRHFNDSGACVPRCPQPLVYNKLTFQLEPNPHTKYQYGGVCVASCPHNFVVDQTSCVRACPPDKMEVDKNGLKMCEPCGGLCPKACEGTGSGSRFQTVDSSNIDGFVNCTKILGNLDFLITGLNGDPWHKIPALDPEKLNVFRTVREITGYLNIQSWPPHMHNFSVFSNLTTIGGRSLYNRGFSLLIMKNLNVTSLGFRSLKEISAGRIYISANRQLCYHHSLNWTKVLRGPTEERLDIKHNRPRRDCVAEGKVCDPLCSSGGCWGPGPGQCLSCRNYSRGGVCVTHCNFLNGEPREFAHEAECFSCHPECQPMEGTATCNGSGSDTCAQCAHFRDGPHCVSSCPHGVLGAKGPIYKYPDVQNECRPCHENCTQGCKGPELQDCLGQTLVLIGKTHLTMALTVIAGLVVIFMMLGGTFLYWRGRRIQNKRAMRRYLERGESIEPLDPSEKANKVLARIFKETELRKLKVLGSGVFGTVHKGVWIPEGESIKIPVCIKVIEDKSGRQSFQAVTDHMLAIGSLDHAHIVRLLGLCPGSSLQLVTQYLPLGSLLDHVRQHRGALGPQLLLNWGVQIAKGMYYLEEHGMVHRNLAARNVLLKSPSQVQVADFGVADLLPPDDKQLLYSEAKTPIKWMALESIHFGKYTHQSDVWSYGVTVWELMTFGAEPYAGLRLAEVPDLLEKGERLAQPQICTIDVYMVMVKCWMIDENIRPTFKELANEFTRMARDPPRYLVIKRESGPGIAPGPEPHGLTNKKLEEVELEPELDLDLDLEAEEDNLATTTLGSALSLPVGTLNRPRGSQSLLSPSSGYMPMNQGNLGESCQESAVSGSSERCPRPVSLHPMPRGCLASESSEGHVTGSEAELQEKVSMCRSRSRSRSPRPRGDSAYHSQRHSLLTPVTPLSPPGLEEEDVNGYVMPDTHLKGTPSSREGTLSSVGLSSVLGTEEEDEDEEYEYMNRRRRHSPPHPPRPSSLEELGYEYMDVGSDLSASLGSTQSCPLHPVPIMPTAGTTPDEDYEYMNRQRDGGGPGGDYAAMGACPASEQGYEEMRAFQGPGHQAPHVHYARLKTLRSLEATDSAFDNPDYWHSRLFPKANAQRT

[7] = molecular target: Tyrosine-protein kinase Fer (Homo sapiens) (UniProt P16591); assay: Inhibition of wild-type human partial length FER (S542 to T822 residues) expressed in Escherichia coli BL21 assessed as residual activity at 1000 nM after 30 mins by Kinomescan method relative to control
Homo sapiens = organism: Homo sapiens; assay: Inhibition of human partial length FLT3 ITD/F691L double mutant expressed in Escherichia coli BL21 assessed as residual activity at 1000 nM after 30 mins by Kinomescan method relative to control
Outline: (§2)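 KINOMEscan binding panel of 456 kinases, with the test compound at a single concentration of 1 µM. Read-out is Percent Control.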

[8] = test system: Receptor-type tyrosine-protein kinase FLT3 (Homo sapiens), P36888 [N841I]; assay: Inhibition of human partial length FLT3 N841I mutant (V592 to Y969 residues) expressed in Escherichia coli BL21 assessed as residual activity at 1000 nM after 30 mins by Kinomescan method relative to control; outline: as §2
[9] = molecular target: Interleukin-1 receptor-associated kinase 1 (Homo sapiens) (UniProt P51617); assay: Inhibition of wild-type human partial length IRAK1 (R194 to S712 residues) expressed in HEK293 cells assessed as residual activity at 1000 nM after 30 mins by Kinomescan method relative to control; type: cell-based
[10] = test system: Mast/stem cell growth factor receptor Kit (Homo sapiens), P10721 [D816V]; assay: Inhibition of human partial length KIT D816V mutant (I571 to D952 residues) expressed in Escherichia coli BL21 assessed as residual activity at 1000 nM after 30 mins by Kinomescan method relative to control; outline: as §2
[11] = molecular target: LIM domain kinase 2 (Homo sapiens) (UniProt P53671); assay: Inhibition of wild-type human full length LIMK2 (M1 to P638 residues) expressed in Escherichia coli BL21 assessed as residual activity at 1000 nM after 30 mins by Kinomescan method relative to control
Outline: (§3)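 Single-concentration screen at 1 µM across a 456-kinase KINOMEscan panel. The read-out is Percent Control for each kinase.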

[12] = molecular target: Serine/threonine-protein kinase STK11 (Homo sapiens) (UniProt Q15831); assay: Inhibition of wild-type human full length LKB1 (M1 to Q433 residues) expressed in Escherichia coli BL21 assessed as residual activity at 1000 nM after 30 mins by Kinomescan method relative to control; outline: as §3
[13] = molecular target: MAP kinase-activated protein kinase 2 (Homo sapiens) (UniProt P49137); assay: Inhibition of wild-type human partial length MAPKAPK2 (V48 to D345 residues) expressed in Escherichia coli BL21 assessed as residual activity at 1000 nM after 30 mins by Kinomescan method relative to control
[14] = molecular target: Mitogen-activated protein kinase kinase kinase 11 (Homo sapiens) (UniProt Q16584); assay: Inhibition of wild-type human partial length MLK3 (I77 to W399 residues) expressed in Escherichia coli BL21 assessed as residual activity at 1000 nM after 30 mins by Kinomescan method relative to control
[15] = molecular target: Mitogen-activated protein kinase kinase kinase 14 (Homo sapiens) (UniProt Q99558); assay: Inhibition of wild-type human partial length NIK (L318 to P947 residues) expressed in HEK293 cells assessed as residual activity at 1000 nM after 30 mins by Kinomescan method relative to control; type: cell-based
Chain of Mitogen-activated protein kinase kinase kinase 14 (Homo sapiens) (Q99558 whole entry, looked up, the tested form may be a part, canonical isoform): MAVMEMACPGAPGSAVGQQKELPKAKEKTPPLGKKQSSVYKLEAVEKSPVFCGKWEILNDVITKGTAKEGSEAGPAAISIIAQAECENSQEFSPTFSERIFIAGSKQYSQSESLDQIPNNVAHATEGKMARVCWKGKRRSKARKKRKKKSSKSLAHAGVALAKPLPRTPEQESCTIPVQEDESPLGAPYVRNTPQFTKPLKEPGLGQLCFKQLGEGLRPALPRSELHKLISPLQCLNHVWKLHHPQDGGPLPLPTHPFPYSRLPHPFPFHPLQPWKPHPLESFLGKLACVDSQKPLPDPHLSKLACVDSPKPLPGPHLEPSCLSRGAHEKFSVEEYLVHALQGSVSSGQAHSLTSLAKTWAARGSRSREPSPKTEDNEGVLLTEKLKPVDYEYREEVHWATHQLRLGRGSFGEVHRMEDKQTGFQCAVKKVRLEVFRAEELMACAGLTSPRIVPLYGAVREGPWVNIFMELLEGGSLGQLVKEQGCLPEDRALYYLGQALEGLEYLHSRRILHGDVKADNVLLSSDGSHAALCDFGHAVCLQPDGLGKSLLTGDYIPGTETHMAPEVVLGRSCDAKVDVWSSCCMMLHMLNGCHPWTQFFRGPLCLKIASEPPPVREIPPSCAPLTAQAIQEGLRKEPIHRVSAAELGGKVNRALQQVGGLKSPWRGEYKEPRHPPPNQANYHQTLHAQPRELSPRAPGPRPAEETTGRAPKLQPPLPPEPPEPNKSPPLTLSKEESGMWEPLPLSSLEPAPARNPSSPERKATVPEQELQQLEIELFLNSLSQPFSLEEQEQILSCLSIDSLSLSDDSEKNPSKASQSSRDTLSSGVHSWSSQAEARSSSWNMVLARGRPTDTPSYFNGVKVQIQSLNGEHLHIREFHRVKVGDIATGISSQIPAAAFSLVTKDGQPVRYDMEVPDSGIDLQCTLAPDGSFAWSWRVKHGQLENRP

[16] = molecular target: Phosphatidylinositol 4,5-bisphosphate 3-kinase catalytic subunit beta isoform (Homo sapiens) (UniProt P42338); assay: Inhibition of wild-type human partial length PIK3CB (P118 to S1070 residues) expressed in HEK293 cells assessed as residual activity at 1000 nM after 30 mins by Kinomescan method relative to control; type: cell-based
[17] = molecular target: Serine/threonine-protein kinase pim-3 (Homo sapiens) (UniProt Q86V86); assay: Inhibition of wild-type human partial length PIM3 (G16 to A317 residues) expressed in Escherichia coli BL21 assessed as residual activity at 1000 nM after 30 mins by Kinomescan method relative to control
[18] = molecular target: Ribosomal protein S6 kinase alpha-2 (Homo sapiens) (UniProt Q15349); assay: Inhibition of wild-type human partial length N-terminal RSK2 kinase domain 1 (M1 to D394 residues) expressed in HEK293 cells assessed as residual activity at 1000 nM after 30 mins by Kinomescan method relative to control; type: cell-based
Chain of Ribosomal protein S6 kinase alpha-2 (Homo sapiens) (Q15349 whole entry, the tested form may be a part): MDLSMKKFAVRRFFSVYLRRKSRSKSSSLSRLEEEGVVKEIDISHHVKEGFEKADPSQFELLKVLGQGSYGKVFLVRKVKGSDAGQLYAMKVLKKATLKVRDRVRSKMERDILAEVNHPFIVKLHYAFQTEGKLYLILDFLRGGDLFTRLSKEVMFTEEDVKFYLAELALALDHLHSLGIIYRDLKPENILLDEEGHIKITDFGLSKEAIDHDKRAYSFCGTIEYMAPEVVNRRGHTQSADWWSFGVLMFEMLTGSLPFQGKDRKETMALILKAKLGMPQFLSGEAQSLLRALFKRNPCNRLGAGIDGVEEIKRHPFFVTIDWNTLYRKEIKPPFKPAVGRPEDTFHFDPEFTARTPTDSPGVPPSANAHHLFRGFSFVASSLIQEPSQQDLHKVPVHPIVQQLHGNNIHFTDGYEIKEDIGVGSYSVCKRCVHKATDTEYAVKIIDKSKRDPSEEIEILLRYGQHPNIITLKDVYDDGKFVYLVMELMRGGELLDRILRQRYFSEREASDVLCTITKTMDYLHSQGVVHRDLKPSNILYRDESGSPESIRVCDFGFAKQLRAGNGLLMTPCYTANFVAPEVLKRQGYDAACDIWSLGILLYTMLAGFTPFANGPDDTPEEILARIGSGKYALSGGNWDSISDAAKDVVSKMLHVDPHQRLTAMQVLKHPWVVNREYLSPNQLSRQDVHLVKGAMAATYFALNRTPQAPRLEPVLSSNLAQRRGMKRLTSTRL

[19] = molecular target: Tyrosine-protein kinase Srms (Homo sapiens) (UniProt Q9H3Y6); assay: Inhibition of wild-type human partial length SRMS (L208 to P488 residues) expressed in HEK293 cells assessed as residual activity at 1000 nM after 30 mins by Kinomescan method relative to control; type: cell-based
[20] = molecular target: Serine/threonine-protein kinase 32B (Homo sapiens) (UniProt Q9NY57); assay: Inhibition of wild-type human full length YANK2 (M1 to S414 residues) expressed in Escherichia coli BL21 assessed as residual activity at 1000 nM after 30 mins by Kinomescan method relative to control
Chain of Serine/threonine-protein kinase 32B (Homo sapiens) (Q9NY57 whole entry, the tested form may be a part): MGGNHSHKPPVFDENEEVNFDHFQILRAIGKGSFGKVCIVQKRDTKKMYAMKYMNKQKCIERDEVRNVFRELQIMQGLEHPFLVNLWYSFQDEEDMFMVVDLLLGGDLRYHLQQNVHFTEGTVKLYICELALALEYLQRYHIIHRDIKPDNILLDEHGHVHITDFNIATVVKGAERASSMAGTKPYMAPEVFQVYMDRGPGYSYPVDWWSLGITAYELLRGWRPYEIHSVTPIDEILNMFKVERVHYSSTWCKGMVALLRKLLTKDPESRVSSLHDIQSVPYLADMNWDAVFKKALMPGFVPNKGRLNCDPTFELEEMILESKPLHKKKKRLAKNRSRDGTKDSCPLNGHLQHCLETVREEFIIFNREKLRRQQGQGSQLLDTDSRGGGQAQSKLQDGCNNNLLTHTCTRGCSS

COc1cc(OC)c(Cl)c(N2Cc3cnc(Nc4ccc(F)cc4)nc3N(C3CCN(C(=O)/C=C/CN(C)C)CC3)C2=O)c1Cl
Activity [1]: 97%
Activity [2]: 92%
Activity [3]: 100%
Activity [4]: 100%
Activity [5]: 100%
Activity [6]: 100%
Activity [7]: 67%
Activity (Homo sapiens): 90%
Activity [8]: 88%
Activity [9]: 98%
Activity [10]: 41%
Activity [11]: 100%
Activity [12]: 100%
Activity [13]: 99%
Activity [14]: 83%
Activity [15]: 93%
Activity [16]: 100%
Activity [17]: 100%
Activity [18]: 89%
Activity [19]: 100%
Activity [20]: 83%
